The subject of test [1] is Plasmodium yoelii. In words: Antiplasmodial activity against Plasmodium yoelii infected in Swiss mice (Mus musculus) erythrocytes assessed as inhibition of beta-hematin formation after 16 hrs by fluorescence assay. The class given is functional, organism-based. As to conditions: Plasmodium yoelii, 16 h; in the assay text read “absorbance measurement at 400 nm” for “fluorescence assay”. A digest of the protocol: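 Plasma came from P. yoelii-infected mouse blood at about 50% parasitemia, collected in citrate and centrifuged. The mix held 100 mM sodium acetate pH 5.1, 50 µL plasma and 100 µM hemin substrate in 1.0 mL, run in triplicate at 37 °C for 16 h with shaking. The pellet was dissolved in Tris-HCl pH 7.4 with 2.5% SDS. Absorbance at 400 nm; IC50 by non-linear regression.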

Test [2] relates to Plasmodium yoelii. In words: Antimalarial activity against chloroquine-resistant Plasmodium yoelii N67 infected in Swiss mice (Mus musculus) assessed as inhibition of parasitaemia at 10 mg/kg, perorally administered for 4 days measured on day 4 post-infection. As to conditions: N67, 96 h, route oral. The class given is functional. Put shortly: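 Swiss mice were inoculated with 1 × 10⁶ P. yoelii N-67 parasitized RBC on day 0. Groups of five were dosed with chloroquine orally at 10 mg/kg once daily from day 0 to 3. Parasitaemia was read from thin blood smears on day 4, and percent suppression was calculated from the group mean against untreated controls.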

In brackets after ≈: the same amount, converted by molar mass.

What is called IC50 is the concentration at which inhibition is half-maximal. Broadly, the inhibition in vivo is the drop in the measured response relative to a control, in per cent. `CCN(CC)CCCC(C)Nc1ccnc2cc(Cl)ccc12` (configuration not stated) [CHLOROQUINE]: in the test on Plasmodium yoelii [1], the 50% inhibitory concentration (IC50) amounted to 4.87 µg/mL (≈ 15.2 µM). The inhibition in vivo at 10 mg/kg with Plasmodium yoelii [2] amounted to 99%.

These data come from ChEMBL document CHEMBL1152534, “Synthesis of oxalamide and triazine derivatives as a novel class of hybrid 4-aminoquinoline with potent antiplasmodial activity” (Bioorg Med Chem, 2009).
